Measured values: ChEMBL document CHEMBL4715745, “Synthesis and biological evaluation of novel FK228 analogues as potential isoform selective HDAC inhibitors” (Eur J Med Chem, 2016)

Legend:
DMS-273 = assay: Growth inhibition of human DMS-273 cells measured after 48 hrs by sulforhodamine B assay; type: functional
Method in brief: (§1)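 Panel of 39 human cancer cell lines tested at the Japanese Foundation for Cancer Research. Five concentrations per compound, spanning 10⁻¹¹–10⁻⁷ M, 10⁻¹⁰–10⁻⁶ M or 10⁻⁸–10⁻⁴ M, were used to build dose-response curves. GI₅₀ is the concentration giving 50% growth inhibition relative to control.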

MKN-1 = assay: Growth inhibition of human MKN-1 cells measured after 48 hrs by sulforhodamine B assay; type: functional; method in brief: as §1
DMS-114 = assay: Growth inhibition of human DMS-114 cells measured after 48 hrs by sulforhodamine B assay; type: functional; method in brief: as §1
MKN-28 = assay: Growth inhibition of human MKN-28 cells measured after 48 hrs by sulforhodamine B assay; type: functional; method in brief: as §1
MDA-MB-231 = assay: Growth inhibition of human MDA-MB-231 cells measured after 48 hrs by sulforhodamine B assay; type: functional; method in brief: as §1
HCT-116 = assay: Growth inhibition of human HCT-116 cells measured after 48 hrs by sulforhodamine B assay; type: functional; method in brief: as §1
MKN-45 = assay: Growth inhibition of human MKN-45 cells measured after 48 hrs by sulforhodamine B assay; type: functional; method in brief: as §1
OVCAR-3 = assay: Growth inhibition of human OVCAR-3 cells measured after 48 hrs by sulforhodamine B assay; type: functional; method in brief: as §1
OVCAR-8 = assay: Growth inhibition of human OVCAR-8 cells measured after 48 hrs by sulforhodamine B assay; type: functional; method in brief: as §1
SNB-78 = assay: Growth inhibition of human SNB-78 cells measured after 48 hrs by sulforhodamine B assay; type: functional; method in brief: as §1
SNB-75 = assay: Growth inhibition of human SNB-75 cells measured after 48 hrs by sulforhodamine B assay; type: functional; method in brief: as §1
[1] = Growth inhibition of human HBC5 cells measured after 48 hrs by sulforhodamine B assay; type: functional; method in brief: as §1
LOX IMVI = assay: Growth inhibition of human LOX IMVI cells measured after 48 hrs by sulforhodamine B assay; type: functional; method in brief: as §1
St-4 = assay: Growth inhibition of human St-4 cells measured after 48 hrs by sulforhodamine B assay; type: functional; method in brief: as §1
[2] = Selectivity index, ratio of IC50 for mouse HDAC6 expressed in 293T cells to IC50 for human HDAC1 expressed in 293T cells using Ac-KGLGK(Ac)-MCA as substrate incubated for 30 mins in presence of 0.1 mM DTT by fluorescence plate reader assay; conditions: 0.5 h
Method in brief: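 Ratio of HDAC6 IC₅₀ to HDAC1 IC₅₀, taken as selectivity for class I HDAC1 over class II HDAC6. Both enzyme assays were run in the presence of 0.1 mM DTT.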

U-251 = assay: Growth inhibition of human U-251 cells measured after 48 hrs by sulforhodamine B assay; type: functional; method in brief: as §1
ACHN = assay: Growth inhibition of human ACHN cells measured after 48 hrs by sulforhodamine B assay; type: functional; method in brief: as §1
SF-295 = assay: Growth inhibition of human SF-295 cells measured after 48 hrs by sulforhodamine B assay; type: functional; method in brief: as §1
[3] = Growth inhibition of human HBC4 cells measured after 48 hrs by sulforhodamine B assay; type: functional; method in brief: as §1
DU-145 = assay: Growth inhibition of human DU-145 cells measured after 48 hrs by sulforhodamine B assay; type: functional; method in brief: as §1
SF-268 = assay: Growth inhibition of human SF-268 cells measured after 48 hrs by sulforhodamine B assay; type: functional; method in brief: as §1
SF-539 = assay: Growth inhibition of human SF-539 cells measured after 48 hrs by sulforhodamine B assay; type: functional; method in brief: as §1
Histone deacetylase 1 = Histone deacetylase 1 (Homo sapiens, UniProt Q13547); assay: Inhibition of human HDAC1 expressed in 293T cells using Ac-KGLGK(Ac)-MCA as substrate incubated for 30 mins in presence of 0.1 mM DTT by fluorescence plate reader assay; parameters: species or system HEK293T
MCF7 = assay: Growth inhibition of human MCF7 cells measured after 48 hrs by sulforhodamine B assay; type: functional; method in brief: as §1
HT-29 = assay: Growth inhibition of human HT-29 cells measured after 48 hrs by sulforhodamine B assay; type: functional; method in brief: as §1
NCI-H226 = assay: Growth inhibition of human NCI-H226 cells measured after 48 hrs by sulforhodamine B assay; type: functional; method in brief: as §1
[4] = target: T1, Protein deacetylase HDAC6 (Mus musculus, UniProt Q9Z2V5); assay: Inhibition of mouse HDAC6 expressed in 293T cells using Ac-KGLGK(Ac)-MCA as substrate incubated for 30 mins in presence of 0.1 mM DTT by fluorescence plate reader assay; parameters: species or system HEK293T
T1 sequence (Q9Z2V5 whole entry): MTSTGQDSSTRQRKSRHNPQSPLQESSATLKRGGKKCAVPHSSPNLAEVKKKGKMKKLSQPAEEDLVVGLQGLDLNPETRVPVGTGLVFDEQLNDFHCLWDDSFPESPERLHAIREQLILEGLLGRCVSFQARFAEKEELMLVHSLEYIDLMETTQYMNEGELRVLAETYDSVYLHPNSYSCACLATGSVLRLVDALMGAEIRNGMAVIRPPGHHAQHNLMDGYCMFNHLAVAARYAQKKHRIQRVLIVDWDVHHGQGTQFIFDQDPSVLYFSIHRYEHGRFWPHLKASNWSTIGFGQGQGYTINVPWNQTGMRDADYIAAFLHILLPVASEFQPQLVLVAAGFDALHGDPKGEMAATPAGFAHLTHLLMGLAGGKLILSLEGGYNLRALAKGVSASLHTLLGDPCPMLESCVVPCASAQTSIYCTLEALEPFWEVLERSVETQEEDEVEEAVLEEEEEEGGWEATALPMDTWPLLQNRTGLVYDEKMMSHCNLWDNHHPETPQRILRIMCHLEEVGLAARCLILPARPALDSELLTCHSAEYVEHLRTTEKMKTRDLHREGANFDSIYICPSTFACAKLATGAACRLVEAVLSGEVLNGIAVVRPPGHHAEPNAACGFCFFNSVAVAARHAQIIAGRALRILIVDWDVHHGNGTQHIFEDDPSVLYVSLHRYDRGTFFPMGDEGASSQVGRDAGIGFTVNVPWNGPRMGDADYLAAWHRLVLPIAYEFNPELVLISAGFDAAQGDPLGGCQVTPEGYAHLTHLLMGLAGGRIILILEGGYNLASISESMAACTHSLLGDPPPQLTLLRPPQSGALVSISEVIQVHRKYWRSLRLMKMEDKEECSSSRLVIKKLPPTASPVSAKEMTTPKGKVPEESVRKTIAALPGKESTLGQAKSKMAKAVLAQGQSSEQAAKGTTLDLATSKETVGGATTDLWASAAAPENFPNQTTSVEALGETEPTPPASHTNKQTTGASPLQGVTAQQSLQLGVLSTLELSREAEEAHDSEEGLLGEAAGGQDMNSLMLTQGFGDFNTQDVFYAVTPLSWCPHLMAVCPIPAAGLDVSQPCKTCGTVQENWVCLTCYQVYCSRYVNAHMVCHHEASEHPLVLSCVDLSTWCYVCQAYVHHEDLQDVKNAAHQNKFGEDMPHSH
Method in brief: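 HDAC enzyme assay run in the presence of 0.1 mM dithiothreitol (DTT); IC₅₀ determined.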

NCI-H460 = assay: Growth inhibition of human NCI-H460 cells measured after 48 hrs by sulforhodamine B assay; type: functional; method in brief: as §1
[5] = Growth inhibition of human BSY1 cells measured after 48 hrs by sulforhodamine B assay; type: functional; conditions: BSY-1; method in brief: as §1
SK-OV-3 = assay: Growth inhibition of human SK-OV-3 cells measured after 48 hrs by sulforhodamine B assay; type: functional; method in brief: as §1
MKN-74 = assay: Growth inhibition of human MKN-74 cells measured after 48 hrs by sulforhodamine B assay; type: functional; method in brief: as §1
NCI-H23 = assay: Growth inhibition of human NCI-H23 cells measured after 48 hrs by sulforhodamine B assay; type: functional; method in brief: as §1
KM12 = assay: Growth inhibition of human KM12 cells measured after 48 hrs by sulforhodamine B assay; type: functional; method in brief: as §1
PC-3 = assay: Growth inhibition of human PC-3 cells measured after 48 hrs by sulforhodamine B assay; type: functional; method in brief: as §1
OVCAR-4 = assay: Growth inhibition of human OVCAR-4 cells measured after 48 hrs by sulforhodamine B assay; type: functional; method in brief: as §1
HCC 2998 = assay: Growth inhibition of human HCC 2998 cells measured after 48 hrs by sulforhodamine B assay; type: functional; method in brief: as §1
OVCAR-5 = assay: Growth inhibition of human OVCAR-5 cells measured after 48 hrs by sulforhodamine B assay; type: functional; method in brief: as §1
RXF 631 = assay: Growth inhibition of human RXF 631 cells measured after 48 hrs by sulforhodamine B assay; type: functional; method in brief: as §1
NCI-H522 = assay: Growth inhibition of human NCI-H522 cells measured after 48 hrs by sulforhodamine B assay; type: functional; method in brief: as §1
MKN-7 = assay: Growth inhibition of human MKN-7 cells measured after 48 hrs by sulforhodamine B assay; type: functional; method in brief: as §1
HCT-15 = assay: Growth inhibition of human HCT-15 cells measured after 48 hrs by sulforhodamine B assay; type: functional; method in brief: as §1
A549 = assay: Growth inhibition of human A549 cells measured after 48 hrs by sulforhodamine B assay; type: functional; method in brief: as §1

Sequence of Histone deacetylase 1 (Q13547 whole entry): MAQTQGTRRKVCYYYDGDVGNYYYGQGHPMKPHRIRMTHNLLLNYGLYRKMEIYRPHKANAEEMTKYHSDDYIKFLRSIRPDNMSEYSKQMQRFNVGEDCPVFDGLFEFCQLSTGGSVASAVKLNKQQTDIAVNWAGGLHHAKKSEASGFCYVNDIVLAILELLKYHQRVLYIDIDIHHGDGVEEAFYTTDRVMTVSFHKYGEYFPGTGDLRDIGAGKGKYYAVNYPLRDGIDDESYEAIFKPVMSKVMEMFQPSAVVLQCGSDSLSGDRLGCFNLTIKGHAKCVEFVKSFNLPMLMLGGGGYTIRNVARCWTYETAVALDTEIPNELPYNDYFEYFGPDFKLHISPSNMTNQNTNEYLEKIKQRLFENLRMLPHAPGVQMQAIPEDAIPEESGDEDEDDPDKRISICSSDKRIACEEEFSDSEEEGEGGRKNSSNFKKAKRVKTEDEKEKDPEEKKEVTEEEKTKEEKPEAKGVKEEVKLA

SMILES: CC(C)C[C@@H]1NC(=O)[C@H]2CSSCC/C=C/[C@H](CC(=O)N[C@H](C(C)C)C(=O)N2)OC(=O)CNC1=O
- GI50 (DMS-273): 1400 nM
- GI50 (MKN-1): 1100 nM
- GI50 (DMS-114): 680 nM
- GI50 (MKN-28): 1800 nM
- GI50 (MDA-MB-231): 1200 nM
- GI50 (HCT-116): 340 nM
- GI50 (MKN-45): 2200 nM
- GI50 (OVCAR-3): 1500 nM
- GI50 (OVCAR-8): 1500 nM
- GI50 (SNB-78): 1800 nM
- GI50 (SNB-75): 1000 nM
- GI50 [1]: 1700 nM
- GI50 (LOX IMVI): 180 nM
- GI50 (St-4): 2100 nM
- Ratio IC50 [2]: 198
- GI50 (U-251): 330 nM
- GI50 (ACHN): 9.4 µM
- GI50 (SF-295): 1500 nM
- GI50 [3]: 1400 nM
- GI50 (DU-145): 830 nM
- GI50 (SF-268): 820 nM
- GI50 (SF-539): 1500 nM
- IC50 (Histone deacetylase 1): 11.4 nM
- GI50 (MCF7): 1600 nM
- GI50 (HT-29): 690 nM
- GI50 (NCI-H226): 1600 nM
- IC50 [4]: 2260 nM
- GI50 (NCI-H460): 1100 nM
- GI50 [5]: 1500 nM
- GI50 (SK-OV-3): 1500 nM
- GI50 (MKN-74): 1500 nM
- GI50 (NCI-H23): 1200 nM
- GI50 (KM12): 1100 nM
- GI50 (PC-3): 1400 nM
- GI50 (OVCAR-4): 1600 nM
- GI50 (HCC 2998): 1300 nM
- GI50 (OVCAR-5): 1200 nM
- GI50 (RXF 631): 3.2 µM
- GI50 (NCI-H522): 200 nM
- GI50 (MKN-7): 1800 nM
- GI50 (HCT-15): 17 µM
- GI50 (A549): 720 nM
